Env fusion inh – inhibitors of HIV-1 Env-driven cell-cell fusion, primary screen, HeLa-JRFL effector, CEM21 target cells, luciferase | inhibition, % at 12.3 µM | 1.1% of 360,000 active | AID 651610, 2012;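 active = mean replicate inhibition score of at least 50 and every replicate individually at or above 50; inconclusive = only one of the two criteria met; inactive = mean below 50 and not all replicates reaching 50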;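 also: 0% = plate neutral controls and 100% = maraviroc near 300 nM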
FN deposition inh – inhibitors of fibronectin matrix deposition, primary screen, AH1F cells, Alexa488-fibronectin fluorescence, plate reader; inhibition, % at 12.6 µM; AID 743247, 2014; AH1F fibroblasts, overnight; 0.086% of 350,000 active;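 active = mean inhibition across replicates of 30% or more, regardless of how many single replicates reach that level; inconclusive = mean under 30% yet at least half of replicates reach 30%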;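 also: positive control wells lacked labelled fibronectin entirely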
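Measured by – fluorescence 485/525 nm · System – AH1F fibroblast monolayer, labelled fibronectin deposition · Amount – 10000 cells per well · Buffer or medium – serum-reduced DMEM (2% serum) · Doses – single dose, pinned · Also added – fluorescent fibronectin at 24 nM final · Schedule – 1 h cell attachment, overnight exposure to compound and label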
PGC1a acetyl inh – inhibitors of PGC1a acetylation signal, primary screen, cell-based, U2OS, AlphaScreen, inhibitor mode. 0.17% of 350,000 active. inhibition, % at 15.6 µM. AlphaScreen anti-acetyl-lysine; with virally co-expressed GCN5 acetyltransferase;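 active = every replicate shows inhibition of at least 40%; inconclusive = mean inhibition at least 40% but some replicate below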;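 also: 0% = neutral control wells and 100% = positive control wells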
EWS-Fli inh – EWS/Fli-driven NR0B1 reporter inhibitors, primary screen, A673 cells, NR0B1 luciferase, luminescence, MLPCN library; inhibition, % at 12.6 µM; 0.67% of 350,000 active; viability-normalised;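 active = mean inhibition of at least 50% after viability correction, with every replicate also passing that limit; inconclusive = mean reaches 50% but only one of two replicates passes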;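 also: firefly luciferase signal divided by Alamar Blue viability fluorescence both relative to DMSO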
PAX8 reporter – inhibitors of PAX8-driven TPO luciferase reporter, primary screen, RMG-I cells, single concentration. SteadyGlo, 24 h. inhibition, % at 12.6 µM. 1.2% of 360,000 active;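 active = mean replicate inhibition at least 60% with every replicate also reaching 60%; inconclusive = only one of the two criteria is met; inactive = mean below 60% and not all replicates reaching 60%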;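 also: luciferase light reporting Pax8 driven TPO promoter activity; plate controls were median of neutral control wells for no effect and mitoxantrone controls for full effect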
FGF22 binding – binders of human FGF22 protein, primary screen, FGF22 synaptogenesis inhibitor project, biophysical, thermal shift, single point; AID 651658, 2012; Fibroblast growth factor 22 (Homo sapiens), Q9HCT0; recombinant FGF22 thermal shift, SYPRO orange fluorescence; percent of sucrose octasulfate shift, DMSO zero; activity (Tm shift, normalised), % at 9.99 µM; 1.5% of 340,000 active;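 active = mean Tm shift, scaled 0 neutral to 100 positive control, at about 1.3% or above, every replicate too, limit read from the data; inconclusive = no clear call, values can overlap the other calls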
Target sequence (Q9HCT0 whole entry, looked up): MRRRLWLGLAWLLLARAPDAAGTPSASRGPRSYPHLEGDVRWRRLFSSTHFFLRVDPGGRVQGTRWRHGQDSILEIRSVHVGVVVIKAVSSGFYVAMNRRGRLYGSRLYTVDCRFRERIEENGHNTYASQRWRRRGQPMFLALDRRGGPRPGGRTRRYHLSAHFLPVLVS
An asterisk follows results filed as active; ? = inconclusive; . = no result given; ! = a repeat was not active; [ ] = remark or other dose. Most compounds without a hit are left out; they make up all but 3.1% or so of the library.

SMILES	Env fusion inh	FN deposition inh	PGC1a acetyl inh	EWS-Fli inh	PAX8 reporter	FGF22 binding
CNC(=O)CSc1nc2cc(S(=O)(=O)Nc3ccccc3OC)ccc2o1	1	0	.	-21	-2	0
CC(C)NC(=O)Nc1ccc2c(c1)CC(=O)N([C@H](C)CO)C[C@H](C)[C@@H](CN(C)C(=O)NC1CCCCC1)O2	-5[16.7 µM]	-12	0	.	-15	.
N#Cc1ccc(-c2ccc(C3[C@@H]4CN(C(=O)c5ccc6c(c5)OCO6)C[C@H]3N4)cc2)cc1 (some centres undefined)	.	-325	-7	-8	91*!	.
CCCNC(=O)N1C[C@@H](O)COC[C@@H]2O[C@@H](CC(=O)N[C@@H]3CCN(Cc4ccccc4)C3)CC[C@H]21	4[16.7 µM]	20	-1	2	0	0
O=C(N[C@@H]1CC[C@@H](CCNS(=O)(=O)c2ccc(F)cc2)O[C@H]1CO)c1ccccn1	20[16.7 µM]	.	8	-4	-19	0
CO[C@@H]1CC[C@H]2CCN(C)C(=O)[C@H](C)[C@H](OC)CN(C)C(=O)c3cc(C#N)ccc3OC[C@H]1O2	13[16.7 µM]	-7	-16	-15	3	0
Cc1nc2c(OCc3ccc(C(F)(F)F)cc3)cccn2c1N(C)C(=O)CCC1CCCC1	61*	-10	-5	15	23	0
C[C@@H]1CN([C@H](C)CO)S(=O)(=O)c2ccc(C#Cc3ccccc3F)cc2O[C@H]1CN(C)C(=O)c1ccc2c(c1)OCO2	-13	8	-2	15	63*!	0
CCC(=O)N[C@H]1C=C[C@H](CC(=O)NCc2ccccc2OC)O[C@H]1CO	-9[16.7 µM]	.	8	8	-6	0
CCOC(=O)/C=C(\C)N1N=C(c2ccccc2)CC1c1ccccc1 (centres undefined)	-1	-6	-6	-55	-113	43*
CCN1CCN(C(=O)c2ccc(-c3nc4ccccc4s3)s2)CC1	-26	-2	.	-47	-138	0
COc1cccc(C(=O)Nc2ccc3c(c2)OC[C@H](C)N(C)C[C@H](C)[C@H](OC)CN(C)C3=O)c1	-4[16.7 µM]	0	7	4	6	.
Cc1ccc(O)c(NC(=S)NC(=O)/C=C/c2ccco2)c1	-111	2	-27	-6	-71	43*
CC(C)(C)C1CCc2onc(C(=O)NCc3ccc(F)cc3)c2C1 (centres undefined)	76*	-4	2	.	.	.
Cc1ccc(NC(=O)CN2C(=O)S/C(=C\c3cc(C)n(-c4ccc(C(=O)O)cc4)c3C)C2=O)cc1	13	-13	21	-7	10	44*
COc1cc(O)c(CC=C(C)C)c(O)c1C(=O)CCc1ccc(O)cc1	.	.	-23	5	.	1
CCOC(=O)CNC(=O)OC1CCN2Cc3ccccc3N=C12 (centres undefined)	-6	-3	78*	3	9	0
CC(C)C[C@H]1CNC(=S)N1C[C@H]1CCCN1C[C@H](Cc1ccc(O)cc1)N1C[C@H](Cc2ccc(O)cc2)N(CC2CCCCCC2)C1=S	2	7	-15	22	73*	43*
NC(N)=N/N=C/c1cccc([N+](=O)[O-])c1O	-2	-19	.	0	17	43*
O=C(CSc1ncnc2ccccc12)Nc1ccc2c(c1)OCCO2	-1	-2	.	-6	-8	42
O=C(N[C@H]1CC[C@@H](CCn2cc(C3(O)CCCC3)nn2)O[C@@H]1CO)C1CCCCC1	8[16.7 µM]	.	-3	-1	-6	0
CN1CCC(=NNC(=O)C(=O)Nc2ccc(F)cc2)CC1	-3	4	15	-35	-17	0
O=C(NCCc1c[nH]c2ccccc12)/C(=C/c1ccco1)NC(=O)c1ccco1	-29	-8	5	-2	6	43*
COCCN(C(=O)COC(=O)/C=C/c1cccc(OC)c1)c1c(N)n(CC(C)C)c(=O)[nH]c1=O	-494	-2	4	-2	67*	0
COc1cccc(S(=O)(=O)N2C[C@@H](O)COC[C@@H]3O[C@@H](CC(=O)NCCCN4CCOCC4)CC[C@H]32)c1	-19[16.7 µM]	-10	2	-2	-13	0
SMILES	Env fusion inh	FN deposition inh	PGC1a acetyl inh	EWS-Fli inh	PAX8 reporter	FGF22 binding
COc1ccc(Nc2cc(C)nc3ccccc23)cc1	.	.	-7	1	.	0
C/C=C/c1ccc2c(c1)O[C@@H](CN(C)C(=O)c1cnccn1)[C@@H](C)CN([C@H](C)CO)S2(=O)=O	-14[16.7 µM]	7	4	-5	-15	0
Cc1ccc(S(=O)(=O)NCC[C@@H]2CC[C@@H](NC(=O)NC(C)C)[C@@H](CO)O2)cc1	-4[16.7 µM]	-2	-4	-1	-3	1
Clc1ccc(Cn2cnc3ccccc32)cc1	23	-2	-9	3	8	43*
CCCNC(=O)C[C@H]1C[C@@H]2c3cc(NS(=O)(=O)c4ccccc4)ccc3O[C@@H]2[C@@H](CO)O1	6[16.7 µM]	-12	-1	-1	-3	0
CCNC(=O)C[C@H]1C=C[C@H](NC(=O)C2CC2)[C@H](CO)O1	-13[16.7 µM]	-3	2	-5	-4	0
[O-][N+]1=c2ccc(Nc3ccccc3)cc2=NC12CCCCC2	21	12	.	.	11	.
O=C(C1CCCCC1)N1CCN(c2ccnc3cc(Cl)ccc23)CC1	57*	-3	-3	22	12	0
